Laboratory results reported in article PMC3215888 (Cancer Chemotherapy and Pharmacology, 2011).
pIC50: −log10 of the molar value. Read-outs that look alike come from different tables or passages of the source.

What was measured:
[1] = test system: NB-1643 neuroblastoma cell line; test: DIMSCAN in vitro testing, 96 h; format: cell-based; conditions: for pIC50: NB-1643, 96 h
Summary of the method: (§1)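 Neuroblastoma and Ewing sarcoma lines, STR-verified and maintained as in the originators' reports. Exposed for 96 h to test compound (DMSO stock diluted in medium) at 1 nM–10 μM. Viable cells quantified by fluorescein diacetate fluorescence with DIMSCAN digital image microscopy. Absolute IC50 = concentration giving 50% growth inhibition vs controls. Relative IC50 = concentration giving 50% of the maximum inhibitory effect.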

[2] = test system: CHLA-122 neuroblastoma cell line; test: DIMSCAN in vitro testing, 96 h; format: cell-based; conditions: for pIC50: Neuroblastoma cell, 96 h
Summary of the method: as §1

[3] = test system: A-673 Ewing sarcoma cell line; test: DIMSCAN in vitro testing, 96 h; format: cell-based; conditions: for pIC50: Homo sapiens, A673, 96 h
Summary of the method: as §1

[4] = test system: SMS-MSN neuroblastoma cell line; test: DIMSCAN in vitro testing, 96 h; format: cell-based; conditions: for pIC50: Neuroblastoma cell, 96 h
Summary of the method: as §1

[5] = test system: CHLA-10 Ewing sarcoma cell line; test: DIMSCAN in vitro testing, 96 h; format: cell-based; conditions: for pIC50: 96 h
Summary of the method: as §1

[6] = test system: Ewing sarcoma (n = 11) and neuroblastoma (n = 17) cell lines; test: DIMSCAN in vitro testing, 96 h, whole extended panel; format: cell-based
[7] = test system: CHLA-119 neuroblastoma cell line; test: DIMSCAN in vitro testing, 96 h; format: cell-based; conditions: for pIC50: Neuroblastoma cell, 96 h
Summary of the method: as §1

[8] = test system: CHLA-56 Ewing sarcoma cell line; test: DIMSCAN in vitro testing, 96 h; format: cell-based
Summary of the method: as §1

[9] = test system: SMS-LHN neuroblastoma cell line; test: DIMSCAN in vitro testing, 96 h; format: cell-based; conditions: for pIC50: Neuroblastoma cell, 96 h
Summary of the method: as §1

[10] = test system: SMS-SAN neuroblastoma cell line; test: DIMSCAN in vitro testing, 96 h; format: cell-based; conditions: for pIC50: Neuroblastoma cell, 96 h
Summary of the method: as §1

NB-1771 tumor xenograft = test: Pharmacodynamics: mitotic index; format: in vivo, mice; conditions: single 20.8 mg/kg
Summary of the method: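 Single oral 20.8 mg/kg dose to mice bearing NB-1771 tumors. Tumors taken at 0, 2, 6, 8, 12 and 24 h (3 mice per time), formalin-fixed, paraffin-embedded. 5 μm sections immunofluorescently stained for MPM2 (1:100) and phospho-Ser10 histone H3 (1:25), 60 min at room temperature, DAPI counterstain. Five 40× images per slide; mitotic index = % cells positive for either marker; mean ± SD.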

[11] = test system: SMS-KCNR neuroblastoma cell line; test: DIMSCAN in vitro testing, 96 h; format: cell-based; conditions: for pIC50: 96 h
Summary of the method: as §1

[12] = test system: SMS-KAN neuroblastoma cell line; test: DIMSCAN in vitro testing, 96 h; format: cell-based
[13] = test system: TC-32 Ewing sarcoma cell line; test: DIMSCAN in vitro testing, 96 h; format: cell-based; conditions: for pIC50: Homo sapiens, TC-32, 96 h
Summary of the method: as §1

[14] = test system: ALL-19 ALL B-precursor xenograft; test: ALL xenograft; format: in vivo, mice
Summary of the method: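 Female NOD/scid mice inoculated intravenously with leukemia cells, 8 per group. Test compound suspended in 10% 2-hydroxypropyl-β-cyclodextrin/1% sodium bicarbonate in water. Given by oral gavage twice daily, 5 days weekly for 3 weeks, at 20.8, 10.4, 5.2 or 2.6 mg/kg. Blood %hCD45 of leukocytes tracked; event = hCD45 reaching 25%. EFS by Kaplan–Meier, exact log-rank vs controls. Median group response from individual scores.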

Toxicity [15] = format: in vivo, mice; conditions: solid tumor study at the MTD
Summary of the method: (§2)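 Deaths counted in control and treated arms of the xenograft efficacy studies (10 mice per solid tumor group, 8 per ALL group). A group would be excluded from analysis if mortality exceeded 25%.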

[16] = test system: solid tumor and ALL xenograft models; test: EFS activity across all xenograft models at the MTD; format: in vivo, mice; conditions: MTD 20.8 mg/kg
[17] = test system: CHLA-90 neuroblastoma cell line; test: DIMSCAN in vitro testing, 96 h; format: cell-based; conditions: for pIC50: Neuroblastoma cell, 96 h
Summary of the method: as §1

Toxicity [18] = format: in vivo, mice; conditions: leukemia models at the MTD
Summary of the method: as §2

## COc1cc(Nc2ncc3c(n2)-c2ccc(Cl)cc2C(c2c(F)cccc2OC)=NC3)ccc1C(=O)O [MLN8237]
[1]; read-out: Absolute IC50
  pIC50: 7.43
[1]; read-out: Relative IC50
  pIC50: 7.49
[1]; NB-1643, minimum T/C
  Ymin: 10.2%
[2]; CHLA-122, minimum T/C
  Ymin: 0.6%
[2]; read-out: Absolute IC50
  pIC50: 7.72
[2]; read-out: Relative IC50
  pIC50: 7.77
[3]; A-673, minimum T/C
  Ymin: 13.1%
[3]; read-out: Absolute IC50
  pIC50: 7.49
[3]; read-out: Relative IC50
  pIC50: 7.52
[4]; read-out: Absolute IC50
  pIC50: 7.66
[4]; read-out: Relative IC50
  pIC50: 7.77
[4]; SMS-MSN, minimum T/C
  Ymin: 16.1%
[5]; read-out: Absolute IC50
  pIC50: 7.22
[5]; read-out: Relative IC50
  pIC50: 7.25
[5]; CHLA-10, minimum T/C
  Ymin: 4.7%
[6]; maximum of 28 cell lines
  Ymin, maximum: 48.1%
[6]; median of 28 cell lines
  Ymin, median: 10.9%
[6]; minimum of 28 cell lines
  Ymin, minimum: 0.5%
[6]; read-out: Absolute IC50, maximum
  pIC50: 5.00
[6]; read-out: Absolute IC50, median
  pIC50: 7.43
[6]; read-out: Absolute IC50, minimum
  pIC50: 8.00
[6]; read-out: Relative IC50, maximum
  pIC50: 5.00
[6]; read-out: Relative IC50, median
  pIC50: 7.49
[6]; read-out: Relative IC50, minimum
  pIC50: 8.05
[7]; CHLA-119, minimum T/C
  Ymin: 0.5%
[7]; read-out: Absolute IC50
  pIC50: 7.66
[7]; read-out: Relative IC50
  pIC50: 7.66
[8]; 96 h
  pIC50: < 5.00
[8]; CHLA-56, minimum T/C
  Ymin: 48.1%
[9]; read-out: Absolute IC50
  pIC50: 7.49
[9]; read-out: Relative IC50
  pIC50: 7.70
[9]; SMS-LHN, minimum T/C
  Ymin: 25.1%
[10]; read-out: Absolute IC50
  pIC50: 7.70
[10]; read-out: Relative IC50
  pIC50: 7.74
[10]; SMS-SAN, minimum T/C
  Ymin: 5.9%
NB-1771 tumor xenograft
  time of return of mitotic indices to baseline levels: 24 h
NB-1771 tumor xenograft; 20.8 mg/kg
  time of peak of mitotic indices / pharmacodynamic activity: 12 h
NB-1771 tumor xenograft; 6 h
  increase of mitotic indices (MPM2, pHistH3) within 6 h: approximately twofold
NB-1771 tumor xenograft; 12 h
  increase of mitotic indices (MPM2, pHistH3) at peak: three to fivefold
[11]; read-out: Absolute IC50
  pIC50: 8.00
[11]; read-out: Relative IC50
  pIC50: 8.05
[11]; minimum T/C
  Ymin: 6.6%
[12]; read-out: Absolute IC50
  pIC50: 7.47
[12]; read-out: Relative IC50
  pIC50: 7.49
[13]; read-out: Absolute IC50
  pIC50: 7.41
[13]; read-out: Relative IC50
  pIC50: 7.47
[13]; TC-32, minimum T/C
  Ymin: 6.5%
[14]; 2.6 mg/kg
  EFS T/C: 1.0
  EFS activity: Low
  Estimate of median time to event: 2.6 days
  Median group response: PD1 (if the TGD value ≤1.5, that mouse was considered PD1)
  Response activity: Low
  Median RTV/hCD45 at end of study: >25%
[14]; 5.2 mg/kg
  EFS T/C: 9.2
  EFS activity: Int
  Estimate of median time to event: 22.9 days
  Median group response: PD2 (if the TGD value >1.5, the mouse was considered PD2)
  Response activity: Int
  Median RTV/hCD45 at end of study: >25%
[14]; 10.4 mg/kg
  EFS T/C: 14.9
  EFS activity: Int
  Estimate of median time to event: 37.2 days
  Response activity: High
  Median RTV/hCD45 at end of study: >25%
[14]; 20.8 mg/kg
  EFS T/C: 16.8
  EFS activity: Int
  Estimate of median time to event: 41.8 days
  Response activity: High
  Median RTV/hCD45 at end of study: >25%
Toxicity [15]
  mice that died in the MLN8237 treatment arms: 5 of 90
  mice that died in the MLN8237 treatment arms, percent: 5.6%
[16]
  evaluable lines meeting the criteria for high activity (EFS T/C): Eight out of 11
[17]; CHLA-90, minimum T/C
  Ymin: 16.3%
[17]; read-out: Absolute IC50
  pIC50: 7.21
[17]; read-out: Relative IC50
  pIC50: 7.32
Toxicity [18]
  mice that died in the treated arm: 5 of 24
